Laboratory results taken from PMC3374877 (Chembiochem, 2011).
Entries after “also recorded” stand apart in the source; their conditions may differ. Bridges are numbered along the chain shown (N, C = ends). Where no end group is shown, it is not given here.

What was measured:
[1] = system: TLR4 (RAW 264.7 macrophage cells); assay: Nitric oxide production in RAW 264.7 macrophages, LPS-induced TLR4 activation; format: cell-based; details: 50 μM peptide, LPS 50 ng/ml
Procedure, shortened: (§1)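 RAW 264.7 macrophages were stimulated with the TLR-specific ligand in the presence or absence of 50 μM peptide. Nitric oxide production was the read-out of pathway activation.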

[2] = biological target: extracellular construct (a.a. 1–632) of human TLR4 (Homo sapiens, UniProt O00206); format: binding; details: fluorescence polarization
[3] = system: TLR1/TLR2 (RAW 264.7 macrophage cells); format: cell-based; details: 50 μM peptide, Pam3CSK4 250 ng/ml
Procedure, shortened: as §1

[4] = system: TLR2/TLR6 (RAW 264.7 macrophage cells); format: cell-based; details: 50 μM peptide, PGN 50 μg/ml
Procedure, shortened: as §1

[5] = system: rats subjected to CCI of the sciatic nerve; assay: Chronic constriction injury; format: in vivo; details: rat CCI; intrathecal; summary in words
Procedure, shortened: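 Rats underwent chronic constriction injury and were tested at baseline, then on days 4 and 11 after surgery to confirm allodynia. After a pre-drug assessment, peptide was delivered intrathecally into the peri-spinal cerebrospinal fluid by the lumbar approach, at approximately 250 μM final in the intrathecal space. Vehicle was saline. Allodynia was reassessed 1, 3 and 24 h after injection.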

[6] = system: HEK 293 cells; assay: Cytotoxicity, trypan blue staining, HEK 293 cells; format: cell-based
[7] = system: BV2 cells; assay: Cytotoxicity, trypan blue staining, BV2 cells; format: cell-based
[8] = system: RAW 264.7 cells; assay: Cytotoxicity, trypan blue staining, RAW 264.7 cells; format: cell-based
[9] = system: whole human blood; assay: Haemolysis in whole human blood; format: cell-based; details: concentrations up to 500 μM
[10] = system: rats; assay: Behavioural observation after peptide injection; format: in vivo, rat; details: rats of the CCI test; intrathecal injection of peptide stock solutions
[11] = system: TLR4/MD2 complex; details: previously reported; cited from earlier work
[12] = biological target: TLR4; details: read-out: KD of full-length MD2 binding to TLR4; cited from earlier work

Chain of extracellular construct (a.a. 1–632) of human TLR4 (O00206 24-632): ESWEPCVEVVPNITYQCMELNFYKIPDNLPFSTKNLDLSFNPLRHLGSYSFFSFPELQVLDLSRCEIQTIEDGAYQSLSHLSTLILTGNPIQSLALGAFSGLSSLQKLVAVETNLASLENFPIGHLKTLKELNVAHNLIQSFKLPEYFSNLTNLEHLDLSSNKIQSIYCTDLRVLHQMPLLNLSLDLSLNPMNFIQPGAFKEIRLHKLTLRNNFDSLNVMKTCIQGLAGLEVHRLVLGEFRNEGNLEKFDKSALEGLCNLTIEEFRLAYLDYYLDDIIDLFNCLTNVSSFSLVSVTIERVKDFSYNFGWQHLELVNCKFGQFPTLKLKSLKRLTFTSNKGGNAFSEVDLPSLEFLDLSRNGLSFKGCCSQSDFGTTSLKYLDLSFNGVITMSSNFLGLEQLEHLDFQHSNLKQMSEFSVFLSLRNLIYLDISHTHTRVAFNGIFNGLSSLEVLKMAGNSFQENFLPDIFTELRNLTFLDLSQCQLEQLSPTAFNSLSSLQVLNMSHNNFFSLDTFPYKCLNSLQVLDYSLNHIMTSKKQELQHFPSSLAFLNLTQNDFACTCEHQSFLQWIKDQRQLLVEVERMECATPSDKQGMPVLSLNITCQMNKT

CRGSAAAYSFCAALAGA (disulfide 1-11 (inferred)) [MD2-III]
inhibition of TLR4 signalling (NO production) [1]: no inhibition on the TLR4 signaling; also recorded: no inhibitory effect on the TLR4 signaling

CRGSDDDYSFCRALKGE (disulfide 1-11 (inferred)) [MD2-I]
binding activity toward TLR4 (change in polarization) ([2]; TLR4 titrated, in words): robust increase | maximum polarization value ([2]; plateau upon addition of TLR4): approximately 0.25 | inhibition of TLR4 signalling (NO production) [1]: significant reduced signals of LPS-induced TLR4 activation; also recorded: selectively inhibits the NO production induced by LPS | inhibition of TLR1/2 signalling (NO production) [3]: negligible inhibitory effects; also recorded: without affecting other homologous TLRs | inhibition of TLR2/TLR6 signalling (NO production) [4]: negligible inhibitory effects; also recorded: without affecting other homologous TLRs | suppression of neuropathic pain in vivo (summary statement) [5]: moderate potency in an animal model; also recorded: able to suppress neuropathic pain in animal models; also recorded: could suppress neuropathic pain in vivo | cytotoxicity [6]: little cytotoxicity | cytotoxicity [7]: little cytotoxicity | cytotoxicity [8]: little cytotoxicity | haemolysis [9]: does not induce haemolysis | abnormal behaviours after injection [10]: no abnormal behaviours were observed | inhibition of TLR4 signalling, LPS antagonism [11]: abolishes TLR4 signalling by antagonizing its native ligand, lipopolysaccharide (LPS), binding to the TLR4/MD2 complex

full-length MD2: myeloid differentiation factor 2, accessory protein required for TLR4 activation
Kd [12]: 12 nM
